pIC50: −log10 of the molar value. Active and inactive are the calls of the source. The rule behind the calls is not given here.
Tests used:
[1] = tested on: Plasmodium falciparum; test: Antiplasmodial activity against chloroquine-sensitive Plasmodium falciparum D10 after 72 hrs by lactate dehydrogenase assay; assay type: functional, organism-based; conditions: D10, 72 h
Method in brief: (§1)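 Asynchronous blood-stage cultures at 1–1.5% parasitemia and 1% final hematocrit in human A+ RBCs, RPMI 1640 with 1% AlbuMax, hypoxanthine, HEPES and glutamine. Serial dilutions from DMSO stocks, final DMSO <1%. Incubated 72 h at 37 °C under 1% O₂/5% CO₂. IC50 is the mean of ≥3 experiments in duplicate.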

[2] = tested on: Plasmodium falciparum; test: Antiplasmodial activity against chloroquine-resistant Plasmodium falciparum W2 after 72 hrs by lactate dehydrogenase assay; assay type: functional, organism-based; conditions: W2, 72 h; method in brief: as §1
[3] = tested on: Plasmodium falciparum; test: Gametocytocidal activity against Plasmodium falciparum 3D7 elo1-pfs16-CBG99 late-stage (4 to 5) gametocytes assessed as inhibition of parasite viability after 72 hrs by luciferase reporter assay; assay type: functional, organism-based; conditions: 3D7 elo1-pfs16-CBG99, 72 h
Method in brief: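 Transgenic 3D7elo1-pfs16-CBG99 gametocytes express CBG99 luciferase from the pfs16 promoter. Stage IV–V gametocytes (Giemsa-checked) were exposed at day 8–10 after NAG addition to serial dilutions in complete medium for 72 h. Samples at 2% haematocrit were then mixed 1:1 with D-luciferin (1 mM, pH 5.5 citrate) for 10 min and luminescence was read. IC50 came from non-linear regression, mean of ≥3 experiments in duplicate.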

[4] = tested on: Plasmodium falciparum; test: Antiplasmodial activity against asexual blood stage Plasmodium falciparum NF54 after 72 hrs by SYBR green-based fluorometric analysis; assay type: functional, organism-based; conditions: NF54, 72 h
Method in brief: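 Asexual NF54 seeded at 0.83% parasitaemia, 1.5% haematocrit, in RPMI1640 with 10% human serum. Serial dilutions, final DMSO 0.1%. Incubated 72 h at 37 °C under 3% O2, 4% CO2, then read by SYBR Green fluorescence.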

[5] = tested on: Plasmodium falciparum; test: Antiplasmodial activity against gametocytes of Plasmodium falciparum NF54 infected in Anopheles mosquitoes assessed as decrease in infection intensity measured at baseline infection intensity of 30 oocysts/midgut pre-treated with compound for 24 hrs before feeding and measured 8 days post infection by standard membrane feeding assay; assay type: functional, organism-based
Method in brief: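 NF54-HGL luciferase-reporter gametocytes were pre-incubated with compound for 24 h, then membrane-fed to Anopheles mosquitoes. Infection was read by luminescence 8 d post-infection, with 24 mosquitoes analysed per feed and each feed done in duplicate. IC50 was derived for infection intensity and for prevalence at a baseline of 30 oocysts/midgut.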

[6] = tested on: Plasmodium berghei; test: Antimalarial activity against liver stage form of mCherry expressing Plasmodium berghei ANKA sporozoites infected in mouse primary hepatocytes assessed as inhibition of detached cell formation rate at 0.0625 to 4 uM administered 2 hrs post infection and measured after 48 hrs post infection with medium change at 24 hrs post infection by fluorescent microscopic analysis; assay type: functional, organism-based
Method in brief: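 Parasite number and size in unfixed cells by automated microscopy at 48 hpi. Detached cells collected at 65 hpi, counted by fluorescence microscopy, expressed as % of 48 h parasite number. n = 4; one-way ANOVA with Dunnett's test.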

[7] = Cardiotoxicity in Langendorff perfused Wistar rat heart assessed as coronary perfusion pressure at 0.1 to 10 uM; assay type: toxicity, tissue-based
[8] = Cardiotoxicity in Langendorff perfused Wistar rat heart assessed as frequency of heart rate at 0.1 uM by electrocardiography (reference value: 247.05 to 275.90 bpm); assay type: toxicity, tissue-based
[9] = Cardiotoxicity in Langendorff perfused Wistar rat heart assessed as frequency of heart rate at 1 uM by electrocardiography (reference value: 247.05 to 275.90 bpm); assay type: toxicity, tissue-based
[10] = Cardiotoxicity in Langendorff perfused Wistar rat heart assessed as cycle length interval time at 0.1 uM by electrocardiography (reference value: 217.15 to 242.23 milliseconds); assay type: toxicity, tissue-based
[11] = Cardiotoxicity in Langendorff perfused Wistar rat heart assessed as cycle length interval time at 1 uM by electrocardiography (reference value: 217.15 to 242.23 milliseconds); assay type: toxicity, tissue-based
[12] = Cardiotoxicity in Langendorff perfused Wistar rat heart assessed as PQ interval time at 0.1 uM by electrocardiography (reference value: 41.13 to 42.63 milliseconds); assay type: toxicity, tissue-based
[13] = Cardiotoxicity in Langendorff perfused Wistar rat heart assessed as PQ interval time at 1 uM by electrocardiography (reference value: 41.13 to 42.63 milliseconds); assay type: toxicity, tissue-based
[14] = Cardiotoxicity in Langendorff perfused Wistar rat heart assessed as PQ interval time at 3 uM by electrocardiography (reference value: 41.13 to 42.63 milliseconds); assay type: toxicity, tissue-based
[15] = Cardiotoxicity in Langendorff perfused Wistar rat heart assessed as PQ interval time at 10 uM by electrocardiography (reference value: 41.13 to 42.63 milliseconds); assay type: toxicity, tissue-based
[16] = Cardiotoxicity in Langendorff perfused Wistar rat heart assessed as QRS interval time at 0.1 uM by electrocardiography (reference value: 13.31 to 14.35 milliseconds); assay type: toxicity, tissue-based
[17] = Cardiotoxicity in Langendorff perfused Wistar rat heart assessed as QRS interval time at 1 uM by electrocardiography (reference value: 13.31 to 14.35 milliseconds); assay type: toxicity, tissue-based
[18] = Cardiotoxicity in Langendorff perfused Wistar rat heart assessed as QTc interval time at 1 uM by electrocardiography (reference value: 76.45 to 80.07 milliseconds); assay type: toxicity, tissue-based
[19] = Cardiotoxicity in Langendorff perfused Wistar rat heart assessed as QTc interval time at 10 uM by electrocardiography (reference value: 76.45 to 80.07 milliseconds); assay type: toxicity, tissue-based
[20] = biological target: T1, Phosphoethanolamine N-methyltransferase (Plasmodium falciparum) (UniProt Q8IDQ9); test: Inhibition of plasmodium falciparum phosphoethanolamine N-methyltransferase expressed in Escherichia coli assessed as remaining enzyme activity at 100 uM using phosphoethanolamine as substrate and [methyl-14C] SAM by radiochemical assay
T1 sequence (whole entry): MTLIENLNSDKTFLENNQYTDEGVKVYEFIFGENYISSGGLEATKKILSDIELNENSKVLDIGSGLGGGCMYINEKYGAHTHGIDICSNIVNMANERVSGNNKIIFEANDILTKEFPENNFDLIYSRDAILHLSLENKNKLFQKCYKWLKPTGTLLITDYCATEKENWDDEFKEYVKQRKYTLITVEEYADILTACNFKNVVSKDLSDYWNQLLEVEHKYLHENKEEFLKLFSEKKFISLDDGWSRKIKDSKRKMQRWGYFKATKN
Method in brief: (§2)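 Recombinant PfPMT purified from E. coli, 2 μg per 100 μL reaction. Buffer 0.1 M HEPES-KOH pH 8.0, 2 mM Na2EDTA, 10% glycerol, 5% DMSO, with 30 μM SAM (100 nCi [methyl-14C]SAM) and 55 μM phosphoethanolamine; radiochemical read-out.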

[21] = biological target: T2, Phosphoethanolamine N-methyltransferase (Plasmodium falciparum, UniProt Q8IDQ9); test: Inhibition of plasmodium falciparum phosphoethanolamine N-methyltransferase expressed in Escherichia coli using phosphoethanolamine as substrate and [methyl-14C] SAM by radiochemical assay; method in brief: as §2
T2 sequence (Q8IDQ9 whole entry): T1 sequence (whole entry)

[22] = biological target: Voltage-dependent L-type calcium channel subunit alpha-1C (Rattus norvegicus, UniProt P22002); test: Inhibition of CaV1.2 channel in rat tail artery myocytes assessed as reduction in Ba2+ current at -50 mV holding potential by whole-cell patch-clamp assay; assay type: cell-based
Chain of Voltage-dependent L-type calcium channel subunit alpha-1C (P22002 whole entry): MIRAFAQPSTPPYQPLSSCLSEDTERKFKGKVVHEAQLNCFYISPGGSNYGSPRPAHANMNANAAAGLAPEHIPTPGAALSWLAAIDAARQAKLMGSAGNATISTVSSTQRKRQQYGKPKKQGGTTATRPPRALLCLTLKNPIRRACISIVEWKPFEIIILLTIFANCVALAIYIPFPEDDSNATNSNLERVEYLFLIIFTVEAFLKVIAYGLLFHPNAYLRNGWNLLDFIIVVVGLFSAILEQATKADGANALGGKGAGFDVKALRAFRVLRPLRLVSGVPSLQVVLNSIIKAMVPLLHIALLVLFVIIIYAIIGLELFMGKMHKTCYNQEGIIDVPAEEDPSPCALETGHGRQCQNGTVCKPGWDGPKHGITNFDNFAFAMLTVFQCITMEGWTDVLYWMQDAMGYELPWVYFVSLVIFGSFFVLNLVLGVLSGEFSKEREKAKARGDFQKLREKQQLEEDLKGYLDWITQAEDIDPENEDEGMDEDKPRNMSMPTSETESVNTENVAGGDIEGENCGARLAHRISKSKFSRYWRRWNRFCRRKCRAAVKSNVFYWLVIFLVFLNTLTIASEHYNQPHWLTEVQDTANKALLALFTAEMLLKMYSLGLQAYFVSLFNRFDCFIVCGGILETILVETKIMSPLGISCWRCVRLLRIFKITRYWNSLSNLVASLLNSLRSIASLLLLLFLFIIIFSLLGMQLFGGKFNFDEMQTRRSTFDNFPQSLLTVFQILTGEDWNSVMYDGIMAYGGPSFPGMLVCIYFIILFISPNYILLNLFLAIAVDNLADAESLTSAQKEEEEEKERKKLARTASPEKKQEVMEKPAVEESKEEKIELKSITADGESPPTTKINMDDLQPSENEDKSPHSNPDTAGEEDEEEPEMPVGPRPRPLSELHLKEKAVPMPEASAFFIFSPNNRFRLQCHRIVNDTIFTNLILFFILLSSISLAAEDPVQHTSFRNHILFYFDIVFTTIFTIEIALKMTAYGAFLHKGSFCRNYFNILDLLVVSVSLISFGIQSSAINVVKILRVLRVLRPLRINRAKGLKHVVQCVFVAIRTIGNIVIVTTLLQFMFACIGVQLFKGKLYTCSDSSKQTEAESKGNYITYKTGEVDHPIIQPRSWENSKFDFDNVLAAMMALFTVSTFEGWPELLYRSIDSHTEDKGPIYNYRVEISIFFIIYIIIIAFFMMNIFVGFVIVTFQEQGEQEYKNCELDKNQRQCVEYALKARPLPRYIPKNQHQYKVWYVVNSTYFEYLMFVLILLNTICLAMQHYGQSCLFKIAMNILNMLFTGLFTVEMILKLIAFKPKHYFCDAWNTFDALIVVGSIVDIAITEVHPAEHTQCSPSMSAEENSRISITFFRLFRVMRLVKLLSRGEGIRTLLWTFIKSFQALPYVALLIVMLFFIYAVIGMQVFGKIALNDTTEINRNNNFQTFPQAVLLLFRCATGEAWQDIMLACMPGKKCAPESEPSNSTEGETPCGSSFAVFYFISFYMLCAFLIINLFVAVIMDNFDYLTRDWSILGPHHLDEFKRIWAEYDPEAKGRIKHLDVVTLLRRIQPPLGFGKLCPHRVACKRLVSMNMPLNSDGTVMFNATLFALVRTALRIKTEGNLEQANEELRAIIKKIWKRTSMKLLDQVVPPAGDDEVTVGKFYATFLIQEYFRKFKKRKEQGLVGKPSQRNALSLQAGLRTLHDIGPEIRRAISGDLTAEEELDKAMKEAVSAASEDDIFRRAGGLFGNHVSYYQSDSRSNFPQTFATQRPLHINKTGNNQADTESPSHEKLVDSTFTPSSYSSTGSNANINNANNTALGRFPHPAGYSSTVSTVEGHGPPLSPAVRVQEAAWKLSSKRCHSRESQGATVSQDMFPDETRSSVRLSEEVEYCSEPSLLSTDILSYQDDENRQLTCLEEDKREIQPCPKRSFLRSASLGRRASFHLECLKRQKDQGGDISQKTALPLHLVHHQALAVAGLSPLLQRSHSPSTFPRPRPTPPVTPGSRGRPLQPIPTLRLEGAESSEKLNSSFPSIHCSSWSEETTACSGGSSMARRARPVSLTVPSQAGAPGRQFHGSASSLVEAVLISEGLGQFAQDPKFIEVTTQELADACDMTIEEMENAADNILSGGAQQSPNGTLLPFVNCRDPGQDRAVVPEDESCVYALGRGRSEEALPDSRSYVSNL
Method in brief: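 Freshly isolated rat tail artery smooth muscle cells (collagenase digestion), whole-cell patch clamp at 20–22 °C. External solution: 5 mM Ba2+, 30 mM TEA; Cs+-based internal solution, pH 7.4. Currents from 250-ms pulses to 0 mV from Vh −50 mV at 0.067 Hz, after 7–10 min stabilisation. Leak corrected with 10 μM nifedipine. Peak current as % of control; n = 3–6 cells from ≥3 animals.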

Clc1ccc(-c2ccc(CNCC3CCNCC3)o2)c(-c2ccccc2)c1
pIC50 [1]: 6.06 | pIC50 [2]: 5.62 | pIC50 [3]: 5.85 | pIC50 [4]: 6.17 | pIC50 [5]: 6.68 | Activity [6]: inactive | Activity [7]: Non-Toxic | Activity [8]: 276.19 bpm | Activity [9]: 275.47 bpm | Time [10]: 218.32 ms | Time [11]: 217.02 ms | Time [12]: 41.24 ms | Time [13]: 41.59 ms | Time [14]: 45.47 ms | Time [15]: 65.08 ms | Time [16]: 14.2 ms | Time [17]: 13.7 ms | Time [18]: 77.21 ms | Time [19]: 83.77 ms | Activity [20]: 30% | pIC50 [21]: 4.35 | pIC50 [22]: 5.48 | inhibition (INH) ([22]; rat): Dose-dependent effect

Reference: ChEMBL document CHEMBL4229360, “Antimalarial agents against both sexual and asexual parasites stages: structure-activity relationships and biological studies of the Malaria Box compound 1-[5-(4-bromo-2-chlorophenyl)furan-2-yl]-N-[(piperidin-4-yl)methyl]methanamine (MMV019918) and analogues” (Eur J Med Chem, 2018)
